Source: ChEMBL document CHEMBL1148774, “Doxazolidine induction of apoptosis by a topoisomerase II independent mechanism” (J Med Chem, 2007)
Calls of active or inactive are those of the source. The rule behind the calls is not given here.

Tests used:
[1] = system: MDA-MB-435; assay: Growth inhibition of human MDA-MB-435 cells after 3 hrs by MTT assay; type: functional, cell-based; settings: MDA-MB-435, 3 h
Procedure, shortened: (§1)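 Adherent cells grown in 10% FBS medium (RPMI 1640 or DMEM) were exposed to drug for 3 h. They were then grown until control wells reached ~80% confluence (3–5 days) and quantified by MTT metabolism or crystal violet staining. IC50 was taken from growth inhibition. Each condition was run in hexuplicate, and experiments were done at least twice.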

[2] = Growth inhibition of human IGROVI cells after 48 hrs by MTT assay; type: functional, cell-based
[3] = Growth inhibition of human MCF7/ADR cells after 48 hrs by crystal violet assay; type: functional, cell-based; settings: NCI/ADR-RES
[4] = system: HL60/MX2; assay: Effect on G2/M arrest in topoisomerase 2 deficient human HL60/MX2 cells at 100 nM after 24 hrs; type: functional, cell-based
Procedure, shortened: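 HL-60/MX2 cells in RPMI 1640/10% FBS were treated with 100 nM drug or vehicle for 24 h, then centrifuged and washed in cold PBS. They were fixed in 50% ethanol, treated with RNase A and stained with propidium iodide (50 μg/mL final). Cell cycle distribution was read by flow cytometry.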

[5] = species: Homo sapiens; assay: Inhibition of topoisomerase 2 at 50 nM by decatenation assay
Procedure, shortened: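 Human recombinant topoisomerase II (one unit) was incubated with 143 ng catenated kinetoplast DNA, with or without drug, for 30 min at 37 °C. The buffer held 120 mM KCl, 50 mM Tris-HCl, 10 mM MgCl2, 0.5 mM DTT, 0.5 mM ATP and 30 μg/mL BSA. Reactions were stopped with sarkosyl/glycerol dye, and decatenation was resolved by agarose gel electrophoresis.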

[6] = Growth inhibition of human HL60(TB) cells after 48 hrs by crystal violet assay; type: functional, HL-60(TB); settings: HL-60, 48 h
[7] = system: MIA PaCa-2; assay: Growth inhibition of human MiaPaCa2 cells after 3 hrs by MTT assay; type: functional, cell-based; settings: MIA PaCa-2, 3 h; procedure, shortened: as §1
[8] = system: BXPC-3; assay: Growth inhibition of human BxPc3 cells after 3 hrs by MTT assay; type: functional, cell-based; settings: BXPC-3, 3 h; procedure, shortened: as §1
[9] = system: DU-145; assay: Growth inhibition of human DU145 cells after 48 hrs by MTT assay; type: functional, cell-based; settings: DU-145, 48 h
[10] = system: UACC-257; assay: Growth inhibition of human UACC257 cells after 48 hrs by MTT assay; type: functional, cell-based; settings: UACC-257, 48 h
[11] = system: RXF 393; assay: Growth inhibition of human RXF393 cells after 48 hrs by MTT assay; type: functional, cell-based; settings: RXF 393, 48 h
[12] = system: SF-268; assay: Growth inhibition of human SF268 cells after 48 hrs by MTT assay; type: functional, cell-based; settings: SF-268, 48 h
[13] = system: HL-60; assay: Induction of apoptosis in HL60 cells assessed as annexin V positive cells; type: functional, Homo sapiens
Procedure, shortened: (§2)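 HL-60 and HL-60/MX2 cells in RPMI 1640/10% FBS were treated with 100 nM drug or vehicle for 24 h. Cells were washed in cold PBS and stained with annexin V-fluorescein plus propidium iodide in binding buffer (140 mM NaCl, 10 mM HEPES pH 7.4, 2.5 mM CaCl2). The percent annexin V-positive cells was read by flow cytometry.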

[14] = system: A-375; assay: Growth inhibition of human A375 cells after 3 hrs by MTT assay; type: functional, cell-based; settings: A-375, 3 h; procedure, shortened: as §1
[15] = system: HCT-116; assay: Induction of apoptosis in human HCT116 cells at 50 nM for 3 hrs by annexin V staining assay; type: functional
Procedure, shortened: (§3)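 HCT-116 cells in McCoy's medium/10% FBS were exposed to drug at a series of concentrations, or to vehicle, for 3 h. At 48 h post-treatment they were trypsinized and washed in cold PBS. They were then stained with annexin V-fluorescein and propidium iodide in HEPES pH 7.4/CaCl2 binding buffer, and the percent apoptotic cells was measured by flow cytometry.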

[16] = system: HCT-116; assay: Induction of apoptosis in human HCT116 cells at 200 nM for 3 hrs by annexin V staining assay; type: functional; procedure, shortened: as §3
[17] = system: PC-3; assay: Growth inhibition of human PC3 cells after 3 hrs by MTT assay; type: functional, cell-based; settings: PC-3, 3 h; procedure, shortened: as §1
[18] = system: HCT-116; assay: Induction of apoptosis in human HCT116 cells at 400 nM for 3 hrs relative to control cells by annexin V staining assay; type: functional, cell-based; procedure, shortened: as §3
[19] = system: SHP77; assay: Growth inhibition of human SHP77 cells after 3 hrs by MTT assay; type: functional, cell-based; settings: SHP77, 3 h; procedure, shortened: as §1
[20] = system: HL60/MX2; assay: Induction of apoptosis in topoisomerase 2 deficient HL60/MX2 cells assessed as annexin V positive cells; type: functional, Homo sapiens; procedure, shortened: as §2
[21] = system: HL-60; assay: Effect on G2/M arrest in human HL60 cells at 100 nM after 24 hrs; type: functional, cell-based
Procedure, shortened: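 HL-60 cells kept in RPMI 1640 with 10% FBS, 2 mM L-glutamine, 10 mM HEPES. Exposed continuously for 24 h at 100 nM or vehicle. Cells centrifuged, washed in cold PBS/2 mM EDTA, fixed in 50% ethanol, RNase A treated, stained with propidium iodide (50 μg/mL final). Cell cycle distribution read by flow cytometry.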

[22] = system: NCI-H460; assay: Growth inhibition of human NCIH460 cells after 48 hrs by MTT assay; type: functional, cell-based; settings: NCI-H460, 48 h
[23] = species: Homo sapiens; assay: Inhibition of topoisomerase 2 at 500 nM by decatenation assay
Procedure, shortened: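 Kinetoplast DNA decatenation: 143 ng catenated kDNA with one unit human recombinant topoisomerase II, ± drug at 500 nM. Buffer: 120 mM KCl, 50 mM Tris-HCl, 10 mM MgCl2, 0.5 mM DTT, 0.5 mM ATP, 30 μg/mL BSA. Incubated 30 min at 37 °C. Stopped with sarkosyl/glycerol loading dye, then resolved by agarose gel electrophoresis.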

[24] = system: HCT-116; assay: Cell cycle arrest in human HCT116 cells by accumulation at G2/M phase at 400 nM for 3 hrs by flow cytometry; type: functional, cell-based
Procedure, shortened: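 HCT-116 cells in McCoy's medium with 10% FBS, exposed 3 h at 400 nM or vehicle, then grown on and analysed 24 h post-treatment. Cells trypsinized, washed in cold PBS/2 mM EDTA, fixed in 50% ethanol, RNase A treated, stained with propidium iodide (50 μg/mL final). DNA content by FACScan flow cytometry.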

[25] = system: HCT-116; assay: Growth inhibition of human HCT116 cells after 48 hrs by MTT assay; type: functional, cell-based; settings: HCT-116, 48 h

Structure (SMILES) | IC50 [1] [µM] | IC50 [2] [µM] | IC50 [3] [µM] | IC50 [6] [µM] | IC50 [7] [µM] | IC50 [9] [µM] | IC50 [10] [µM] | IC50 [11] [µM] | IC50 [12] [µM] | Activity [13] [%] | IC50 [14] [µM] | IC50 [17] [µM] | IC50 [19] [µM] | Activity [20] [%] | also measured
COc1cccc2c1C(=O)c1c(O)c3c(c(O)c1C2=O)C[C@@](O)(C(=O)CO)C[C@@H]3O[C@H]1C[C@@H]2NCO[C@@H]2[C@H](C)O1 [DOXAZOLIDINE] | 0.01 | < 0.00138 | < 0.0186 | 0.000331 | 0.00316 | 0.00316 | < 0.00151 | < 0.000977 | 0.00263 | 77 | 0.001 | 0.01 | 0.002 | 75 | Activity [4]: Active; Activity [5]: Active; IC50 [8]: 0.01 µM; Activity [15]: 20%; Activity [16]: 60%; Activity [18]: Dose-dependent effect
COc1cccc2c1C(=O)c1c(O)c3c(c(O)c1C2=O)C[C@@](O)(C(=O)CO)C[C@@H]3O[C@H]1C[C@H](N)[C@H](O)[C@H](C)O1 [DOXORUBICIN] | 0.158 | 0.11 | 13.2 | 0.0589 | 0.316 | 0.11 | 0.209 | 0.178 | 0.0912 | 29 | 0.2 | 0.316 | > 1 | 5 | Activity [21]: inactive; IC50 [22]: 0.00603 µM; Activity [23]: Active; Activity [24]: Active; IC50 [25]: 0.0708 µM
